Test results taken from ChEMBL document CHEMBL1143805, “Synthesis and antimicrobial activities of some novel 1,2,4-triazolo[3,4-b]-1,3,4-thiadiazoles and 1,2,4-triazolo[3,4-b]-1,3,4-thiadiazines carrying thioalkyl and sulphonyl phenoxy moieties” (2007).
Values after ≈ are worked out from the molar mass of the structure shown.

Assays:
Escherichia coli = experiment: Antibacterial activity against Escherichia coli ATCC 25922; type: functional; details: for MIC: Escherichia coli, ATCC 25922
Method in brief: (§1)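 MIC by serial dilution in Mueller-Hinton broth tubes, pH adjusted to 5.0 with phosphate buffer. A standardized bacterial suspension was inoculated and incubated 16-18 h at 37 °C, and MIC was read as the lowest concentration with no visible growth. Zones were also measured in agar wells on seeded plates, with compounds in DMSO and a DMSO control, triplicate plates, 37 °C for 3-4 days.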

Staphylococcus aureus = experiment: Antibacterial activity against Staphylococcus aureus ATCC 25923; type: functional; details: for MIC: Staphylococcus aureus, ATCC 25923; method in brief: as §1
Pseudomonas aeruginosa = experiment: Antibacterial activity against Pseudomonas aeruginosa ATCC 27853; type: functional; details: for MIC: Pseudomonas aeruginosa, ATCC 27853; method in brief: as §1
Klebsiella pneumoniae = experiment: Antibacterial activity against Klebsiella pneumoniae; type: functional; details: for MIC: Klebsiella pneumoniae; method in brief: as §1
Aspergillus flavus = experiment: Antifungal activity against Aspergillus flavus NCIM 524; type: functional; details: for MIC: Aspergillus flavus, NCIM 524
Method in brief: (§2)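 Agar-well diffusion on Sabouraud agar at pH 5.7. Plates were lawned with a saline spore suspension (one loopful in 3 ml), decanted and dried 1 h at 37 °C. Compounds in DMSO went into punched wells, with a DMSO solvent control. Plates were run in triplicate and kept at 37 °C for 3-4 days, with inhibition-zone diameter as read-out.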

Aspergillus fumigatus = experiment: Antifungal activity against Aspergillus fumigatus NCIM 902; type: functional; details: for MIC: Aspergillus fumigatus, NCIM 902
Talaromyces marneffei = experiment: Antifungal activity against Penicillium marneffei; type: functional; details: for MIC: Talaromyces marneffei; method in brief: as §2
Trichophyton benhamiae = experiment: Antifungal activity against Trichophyton mentagrophytes; type: functional, Arthroderma benhamiae; details: for MIC: Trichophyton benhamiae; method in brief: as §2

MIC (Staphylococcus aureus) [µg/mL]	MIC (Klebsiella pneumoniae) [µg/mL]	MIC (Escherichia coli) [µg/mL]	MIC (Pseudomonas aeruginosa) [µg/mL]	MIC (Aspergillus flavus) [µg/mL]	MIC (Aspergillus fumigatus) [µg/mL]	MIC (Talaromyces marneffei) [µg/mL]	MIC (Trichophyton benhamiae) [µg/mL]	Compound	inhibition zone (IZ) (Escherichia coli) [mm]	inhibition zone (IZ) (Staphylococcus aureus) [mm]	inhibition zone (IZ) (Pseudomonas aeruginosa) [mm]	inhibition zone (IZ) (Klebsiella pneumoniae) [mm]	inhibition zone (IZ) (Aspergillus flavus) [mm]	inhibition zone (IZ) (Aspergillus fumigatus) [mm]	inhibition zone (IZ) (Talaromyces marneffei) [mm]	inhibition zone (IZ) (Trichophyton benhamiae) [mm]
12.5 (≈ 31.2 µM)	12.5 (≈ 31.2 µM)	12.5 (≈ 31.2 µM)	12.5 (≈ 31.2 µM)	12.5 (≈ 31.2 µM)	12.5 (≈ 31.2 µM)	25 (≈ 62.4 µM)	12.5 (≈ 31.2 µM)	CS(=O)(=O)c1ccc(OCc2nnc3sc(Cc4ccccc4)nn23)cc1	11	11	11	11	11	11	<10	11
6.25 (≈ 14.2 µM)	6.25 (≈ 14.2 µM)	6.25 (≈ 14.2 µM)	6.25 (≈ 14.2 µM)	6.25 (≈ 14.2 µM)	6.25 (≈ 14.2 µM)	6.25 (≈ 14.2 µM)	6.25 (≈ 14.2 µM)	CCSc1ccc(OCc2nnc3n2N=C(c2ccc(O)c(C(N)=O)c2)CS3)cc1	16	16	16	16	16	16	16	16
25 (≈ 57.2 µM)	25 (≈ 57.2 µM)	25 (≈ 57.2 µM)	25 (≈ 57.2 µM)	25 (≈ 57.2 µM)	25 (≈ 57.2 µM)	25 (≈ 57.2 µM)	25 (≈ 57.2 µM)	CCSc1ccc(OCc2nnc3sc(-c4cccc(Cl)c4Cl)nn23)cc1	<10	<10	<10	<10	<10	<10	<10	<10
25 (≈ 62 µM)	25 (≈ 62 µM)	25 (≈ 62 µM)	25 (≈ 62 µM)	25 (≈ 62 µM)	25 (≈ 62 µM)	25 (≈ 62 µM)	25 (≈ 62 µM)	CCSc1ccc(OCc2nnc3sc(-c4ccccc4Cl)nn23)cc1	<10	<10	<10	<10	<10	<10	<10	<10
6.25 (≈ 17.6 µM)	6.25 (≈ 17.6 µM)	6.25 (≈ 17.6 µM)	6.25 (≈ 17.6 µM)	6.25 (≈ 17.6 µM)	6.25 (≈ 17.6 µM)	6.25 (≈ 17.6 µM)	6.25 (≈ 17.6 µM)	CSc1ccc(OCc2nnc3sc(-c4ccccc4)nn23)cc1	16	16	16	16	16	16	16	16
6.25 (≈ 15.5 µM)	6.25 (≈ 15.5 µM)	6.25 (≈ 15.5 µM)	6.25 (≈ 15.5 µM)	6.25 (≈ 15.5 µM)	6.25 (≈ 15.5 µM)	6.25 (≈ 15.5 µM)	6.25 (≈ 15.5 µM)	CSc1ccc(OCc2nnc3n2N=C(c2ccc(Cl)cc2)CS3)cc1	16	16	16	16	16	16	16	16
6.25 (≈ 13.7 µM)	6.25 (≈ 13.7 µM)	6.25 (≈ 13.7 µM)	6.25 (≈ 13.7 µM)	6.25 (≈ 13.7 µM)	6.25 (≈ 13.7 µM)	6.25 (≈ 13.7 µM)	6.25 (≈ 13.7 µM)	CS(=O)(=O)c1ccc(OCc2nnc3sc(-c4cccc(Cl)c4Cl)nn23)cc1	16	16	16	16	16	16	16	16
12.5 (≈ 27.2 µM)	12.5 (≈ 27.2 µM)	12.5 (≈ 27.2 µM)	12.5 (≈ 27.2 µM)	12.5 (≈ 27.2 µM)	12.5 (≈ 27.2 µM)	25 (≈ 54.4 µM)	12.5 (≈ 27.2 µM)	CS(=O)(=O)c1ccc(OCc2nnc3n2N=C(c2ccc(O)c(C(N)=O)c2)CS3)cc1	11	11	11	11	11	11	<10	11
25 (≈ 57.5 µM)	25 (≈ 57.5 µM)	25 (≈ 57.5 µM)	25 (≈ 57.5 µM)	25 (≈ 57.5 µM)	25 (≈ 57.5 µM)	25 (≈ 57.5 µM)	25 (≈ 57.5 µM)	CS(=O)(=O)c1ccc(OCc2nnc3n2N=C(c2ccc(Cl)cc2)CS3)cc1	<10	<10	<10	<10	<10	<10	<10	< 10
6.25 (≈ 17 µM)	6.25 (≈ 17 µM)	6.25 (≈ 17 µM)	6.25 (≈ 17 µM)	6.25 (≈ 17 µM)	6.25 (≈ 17 µM)	6.25 (≈ 17 µM)	6.25 (≈ 17 µM)	CSc1ccc(OCc2nnc3sc(-c4ccc(C)cc4)nn23)cc1	16	16	16	16	16	16	16	16
25 (≈ 60 µM)	25 (≈ 60 µM)	25 (≈ 60 µM)	25 (≈ 60 µM)	25 (≈ 60 µM)	25 (≈ 60 µM)	25 (≈ 60 µM)	25 (≈ 60 µM)	CCSc1ccc(OCc2nnc3n2N=C(c2ccc(Cl)cc2)CS3)cc1	<10	<10	<10	<10	<10	<10	<10	<10
12.5 (≈ 26.6 µM)	12.5 (≈ 26.6 µM)	12.5 (≈ 26.6 µM)	12.5 (≈ 26.6 µM)	12.5 (≈ 26.6 µM)	12.5 (≈ 26.6 µM)	25 (≈ 53.3 µM)	12.5 (≈ 26.6 µM)	CS(=O)(=O)c1ccc(OCc2nnc3n2N=C(c2ccc(Cl)cc2Cl)CS3)cc1	11	11	11	11	11	11	<10	11
6.25 (≈ 16.9 µM)	6.25 (≈ 16.9 µM)	6.25 (≈ 16.9 µM)	6.25 (≈ 16.9 µM)	6.25 (≈ 16.9 µM)	6.25 (≈ 16.9 µM)	6.25 (≈ 16.9 µM)	6.25 (≈ 16.9 µM)	CSc1ccc(OCc2nnc3sc(-c4ccc(N)cc4)nn23)cc1	16	16	16	16	16	16	16	16
6.25 (≈ 17 µM)	6.25 (≈ 17 µM)	6.25 (≈ 17 µM)	6.25 (≈ 17 µM)	6.25 (≈ 17 µM)	6.25 (≈ 17 µM)	6.25 (≈ 17 µM)	6.25 (≈ 17 µM)	CSc1ccc(OCc2nnc3sc(Cc4ccccc4)nn23)cc1	16	16	16	16	16	16	16	16
6.25 (≈ 14.3 µM)	6.25 (≈ 14.3 µM)	6.25 (≈ 14.3 µM)	6.25 (≈ 14.3 µM)	6.25 (≈ 14.3 µM)	6.25 (≈ 14.3 µM)	6.25 (≈ 14.3 µM)	6.25 (≈ 14.3 µM)	CSc1ccc(OCc2nnc3n2N=C(c2ccc(Cl)cc2Cl)CS3)cc1	16	16	16	16	16	16	16	16
6.25 (≈ 16.3 µM)	6.25 (≈ 16.3 µM)	6.25 (≈ 16.3 µM)	6.25 (≈ 16.3 µM)	6.25 (≈ 16.3 µM)	6.25 (≈ 16.3 µM)	6.25 (≈ 16.3 µM)	6.25 (≈ 16.3 µM)	COc1ccc(-c2nn3c(COc4ccc(SC)cc4)nnc3s2)cc1	16	16	16	16	16	16	16	16

Compound	MIC (Staphylococcus aureus) [µg/mL]	MIC (Klebsiella pneumoniae) [µg/mL]	MIC (Escherichia coli) [µg/mL]	MIC (Pseudomonas aeruginosa) [µg/mL]	MIC (Aspergillus flavus) [µg/mL]	MIC (Aspergillus fumigatus) [µg/mL]	MIC (Talaromyces marneffei) [µg/mL]	MIC (Trichophyton benhamiae) [µg/mL]	inhibition zone (IZ) (Escherichia coli) [mm]	inhibition zone (IZ) (Staphylococcus aureus) [mm]	inhibition zone (IZ) (Pseudomonas aeruginosa) [mm]	inhibition zone (IZ) (Klebsiella pneumoniae) [mm]	inhibition zone (IZ) (Aspergillus flavus) [mm]	inhibition zone (IZ) (Aspergillus fumigatus) [mm]	inhibition zone (IZ) (Talaromyces marneffei) [mm]	inhibition zone (IZ) (Trichophyton benhamiae) [mm]
O=C(O)c1cn(C2CC2)c2cc(N3CCNCC3)c(F)cc2c1=O [CIPROFLOXACIN]	1.56 (≈ 4.71 µM)	6.25 (≈ 18.9 µM)	–	–	–	–	–	–	30	22	25	23	–	–	–	–
